# ChEMBL document CHEMBL2062422, “Design, synthesis and biological evaluation of some novel thienopyrimidines and fused thienopyrimidines as anti-inflammatory agents” (Eur J Med Chem, 2012)
# Legend:
# Rattus norvegicus [1] = experiment: Antiinflammatory activity in albino rat acute inflammatory model assessed as inhibition of formalin-induced paw edema at 10 mg/kg, po administered 1 hr prior to challenge measured after 2 hr
# Rattus norvegicus [2] = experiment: Antiinflammatory activity in albino rat sub-acute inflammatory model assessed as inhibition of turpentine-induced granuloma pouch at 10 mg/kg, po administered 1 hr […] for 7 consecutive days measured at day 8 of challenge; type: functional
# Rattus norvegicus [3] = experiment: Antiinflammatory activity in albino rat acute inflammatory model assessed as inhibition of formalin-induced paw edema at 10 mg/kg, po administered 1 hr prior to challenge measured after 4 hr
# Rattus norvegicus [4] = experiment: Antiinflammatory activity in albino rat sub-acute inflammatory model assessed as inhibition of formalin-induced paw edema at 10 mg/kg, po administered 1 hr post challenge for 7 consecutive days measured at day 8 of challenge; type: functional; conditions: in the assay text read “1 hr prior to challenge” for “1 hr post challenge”
# Rattus norvegicus [5] = experiment: Antiinflammatory activity in albino rat sub-acute inflammatory model assessed as inhibition of formalin-induced paw edema at 10 mg/kg, po administered 1 hr prior to challenge for 7 consecutive days measured at day 1 of challenge
# Rattus norvegicus [6] = experiment: Antiinflammatory activity in albino rat acute inflammatory model assessed as inhibition of formalin-induced paw edema at 10 mg/kg, po administered 1 hr post challenge measured after 1 hr; type: functional; conditions: in the assay text read “administered 1 hr prior to challenge” for “administered 1 hr post challenge”
# How it was run: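 Rats were randomised into groups of five. Dosing was 10 mg/kg po, given 1 h before 2% formalin (0.1 mL) was injected subplantar into the left hind paw under light ether anaesthesia. […] Values are mean ± S.E., N = 5 rats.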
# Rattus norvegicus [7] = experiment: Antiinflammatory activity in albino rat sub-acute inflammatory model assessed as inhibition of formalin-induced paw edema at 10 mg/kg, po administered 1 hr prior to challenge for 7 consecutive days measured at day 8 of challenge
# Rattus norvegicus [8] = experiment: Ulcerogenic activity in albino rat assessed as hyperemia at 300 mg/kg/day administered as equal doses at 0 and 12 hrs for three consecutive days measured at 6 hrs post last dose; type: toxicity, organism-based; conditions: in vivo
# How it was run: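 Male albino rats, 180–200 g, five per group, fasted 12 h with water ad libitum. Dosing was 300 mg/kg/day po, split into equal doses at 0 and 12 h, for 3 successive days. Controls received 1% gum acacia orally. Rats were killed with ether 6 h after the last dose. Stomachs were opened along the greater curvature, washed with cold saline and inspected under a 3X lens for hyperemia, hemorrhage, hemorrhagic erosion or ulcer.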
# [9] = Ulcerogenic activity in po dosed albino rat measured after 24 hrs; type: toxicity, organism-based; conditions: in vivo
# How it was run: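 Male albino rats (180–200 g), five per group, fasted 12 h with water ad libitum. Compounds given orally as two equal doses at 0 and 12 h on three successive days, 300 mg/kg per day. Control received 1% gum acacia po. Rats killed 6 h after the last dose. Stomachs opened along the greater curvature, washed with cold saline and inspected under 3X magnification for hyperemia, hemorrhage, erosion or ulcer.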
# Rattus norvegicus [10] = experiment: Acute toxicity in albino rat at 0.1 to 0.3 g/kg/, po measured after 24 hrs; conditions: in vivo
# Rattus norvegicus [11] = experiment: Antiinflammatory activity in albino rat acute inflammatory model assessed as inhibition of formalin-induced paw edema at 10 mg/kg, po administered 1 hr prior to challenge measured after 1 hr
smiles,measurement,setting,value
Cc1c(C(N)=O)sc2nc(S)n(Cc3ccccc3)c(=O)c12,inhibition in vivo at 10 mg/kg,Rattus norvegicus [1],0%
same,inhibition in vivo at 10 mg/kg,Rattus norvegicus [2],4.07%
same,inhibition in vivo at 10 mg/kg,Rattus norvegicus [3],5%
same,inhibition in vivo at 10 mg/kg,Rattus norvegicus [4],5%
same,inhibition in vivo at 10 mg/kg,Rattus norvegicus [5],4%
same,inhibition in vivo at 10 mg/kg,Rattus norvegicus [6],25%
CSc1nc2sc(C(N)=O)c(C)c2c(=O)n1Cc1ccccc1,inhibition in vivo at 10 mg/kg,Rattus norvegicus [1],43%
same,inhibition in vivo at 10 mg/kg,Rattus norvegicus [2],11.3%
same,inhibition in vivo at 10 mg/kg,Rattus norvegicus [7],21%
same,inhibition in vivo at 10 mg/kg,Rattus norvegicus [3],38%
same,inhibition in vivo at 10 mg/kg,Rattus norvegicus [5],17%
same,inhibition in vivo at 10 mg/kg,Rattus norvegicus [6],44%
Cc1c(C(N)=O)sc2nc(NN)n(Cc3ccccc3)c(=O)c12,Activity,Rattus norvegicus [8],10%
same,inhibition in vivo at 10 mg/kg,Rattus norvegicus [1],61%
same,inhibition in vivo at 10 mg/kg,Rattus norvegicus [2],44.8%
same,LD50 at 24 h,[9],> 300 mg/kg
same,inhibition in vivo at 10 mg/kg,Rattus norvegicus [3],51%
same,Activity,Rattus norvegicus [10],Non-toxic
same,inhibition in vivo at 10 mg/kg,Rattus norvegicus [4],43%
same,inhibition in vivo at 10 mg/kg,Rattus norvegicus [5],43%
same,inhibition in vivo at 10 mg/kg,Rattus norvegicus [6],69%
Cc1c(C(N)=O)sc2nc(N/N=C/c3ccc(Br)cc3)n(Cc3ccccc3)c(=O)c12,inhibition in vivo at 10 mg/kg,Rattus norvegicus [1],39%
same,inhibition in vivo at 10 mg/kg,Rattus norvegicus [2],34.4%
same,inhibition in vivo at 10 mg/kg,Rattus norvegicus [3],44%
same,inhibition in vivo at 10 mg/kg,Rattus norvegicus [4],34%
same,inhibition in vivo at 10 mg/kg,Rattus norvegicus [5],39%
same,inhibition in vivo at 10 mg/kg,Rattus norvegicus [6],69%
Cc1c(C(N)=O)sc2c1c(=O)n(Cc1ccccc1)c1nnc(-c3ccc(Br)cc3)n21,inhibition in vivo at 10 mg/kg,Rattus norvegicus [1],39%
same,inhibition in vivo at 10 mg/kg,Rattus norvegicus [2],41.2%
same,inhibition in vivo at 10 mg/kg,Rattus norvegicus [3],41%
same,inhibition in vivo at 10 mg/kg,Rattus norvegicus [4],30%
same,inhibition in vivo at 10 mg/kg,Rattus norvegicus [11],31%
same,inhibition in vivo at 10 mg/kg,Rattus norvegicus [5],37%
CC(=O)N1N=C2N(Cc3ccccc3)C(=O)c3c(sc(C(N)=O)c3C)N2C1c1ccc(Br)cc1 (centres undefined),inhibition in vivo at 10 mg/kg,Rattus norvegicus [1],30%
same,inhibition in vivo at 10 mg/kg,Rattus norvegicus [2],39.8%
same,inhibition in vivo at 10 mg/kg,Rattus norvegicus [3],36%
same,inhibition in vivo at 10 mg/kg,Rattus norvegicus [4],30%
same,inhibition in vivo at 10 mg/kg,Rattus norvegicus [11],31%
same,inhibition in vivo at 10 mg/kg,Rattus norvegicus [5],33%
Cc1c(C(N)=O)sc2c1c(=O)n(Cc1ccccc1)c1n[nH]c(=S)n21,Activity,Rattus norvegicus [8],10%
same,inhibition in vivo at 10 mg/kg,Rattus norvegicus [1],56%
same,inhibition in vivo at 10 mg/kg,Rattus norvegicus [2],23.1%
same,LD50 at 24 h,[9],> 300 mg/kg
same,inhibition in vivo at 10 mg/kg,Rattus norvegicus [3],51%
same,Activity,Rattus norvegicus [10],Non-toxic
same,inhibition in vivo at 10 mg/kg,Rattus norvegicus [4],34%
same,inhibition in vivo at 10 mg/kg,Rattus norvegicus [5],41%
same,inhibition in vivo at 10 mg/kg,Rattus norvegicus [6],50%
CCOC(=O)CSc1nnc2n(Cc3ccccc3)c(=O)c3c(C)c(C(N)=O)sc3n12,Activity,Rattus norvegicus [8],20%
same,inhibition in vivo at 10 mg/kg,Rattus norvegicus [1],61%
same,inhibition in vivo at 10 mg/kg,Rattus norvegicus [2],41.2%
same,LD50 at 24 h,[9],> 300 mg/kg
same,inhibition in vivo at 10 mg/kg,Rattus norvegicus [3],49%
same,Activity,Rattus norvegicus [10],Non-toxic
same,inhibition in vivo at 10 mg/kg,Rattus norvegicus [4],36%
same,inhibition in vivo at 10 mg/kg,Rattus norvegicus [5],41%
same,inhibition in vivo at 10 mg/kg,Rattus norvegicus [6],56%
Cc1c(C(N)=O)sc2c1c(=O)n(Cc1ccccc1)c1nnc(-c3ccccc3Cl)n21,inhibition in vivo at 10 mg/kg,Rattus norvegicus [1],43%
same,inhibition in vivo at 10 mg/kg,Rattus norvegicus [2],35.7%
same,inhibition in vivo at 10 mg/kg,Rattus norvegicus [3],49%
same,inhibition in vivo at 10 mg/kg,Rattus norvegicus [4],30%
same,inhibition in vivo at 10 mg/kg,Rattus norvegicus [5],33%
same,inhibition in vivo at 10 mg/kg,Rattus norvegicus [6],37%
Cc1c(C(N)=O)sc2c1c(=O)n(Cc1ccccc1)c1nncn21,inhibition in vivo at 10 mg/kg,Rattus norvegicus [1],43%
same,inhibition in vivo at 10 mg/kg,Rattus norvegicus [2],39.4%
same,inhibition in vivo at 10 mg/kg,Rattus norvegicus [3],54%
same,inhibition in vivo at 10 mg/kg,Rattus norvegicus [4],32%
same,inhibition in vivo at 10 mg/kg,Rattus norvegicus [5],39%
same,inhibition in vivo at 10 mg/kg,Rattus norvegicus [6],56%
Cc1c(C(N)=O)sc2c1c(=O)n(Cc1ccccc1)c1n[nH]c(=O)n21,Activity,Rattus norvegicus [8],Non-toxic
same,inhibition in vivo at 10 mg/kg,Rattus norvegicus [1],61%
same,inhibition in vivo at 10 mg/kg,Rattus norvegicus [2],38.5%
same,LD50 at 24 h,[9],> 300 mg/kg
same,inhibition in vivo at 10 mg/kg,Rattus norvegicus [3],49%
same,Activity,Rattus norvegicus [10],Non-toxic
same,inhibition in vivo at 10 mg/kg,Rattus norvegicus [4],37%
same,inhibition in vivo at 10 mg/kg,Rattus norvegicus [5],43%
same,inhibition in vivo at 10 mg/kg,Rattus norvegicus [6],75%
CCOC(=O)Cc1nnc2n(Cc3ccccc3)c(=O)c3c(C)c(C(N)=O)sc3n12,inhibition in vivo at 10 mg/kg,Rattus norvegicus [2],39.8%
same,inhibition in vivo at 10 mg/kg,Rattus norvegicus [4],37%
same,inhibition in vivo at 10 mg/kg,Rattus norvegicus [5],46%
Cc1c(C(N)=O)sc2c1C(=O)N(Cc1ccccc1)C1=NN=C(c3ccc(Cl)cc3)CN12,inhibition in vivo at 10 mg/kg,Rattus norvegicus [1],43%
same,inhibition in vivo at 10 mg/kg,Rattus norvegicus [2],38.5%
same,inhibition in vivo at 10 mg/kg,Rattus norvegicus [3],46%
same,inhibition in vivo at 10 mg/kg,Rattus norvegicus [4],37%
same,inhibition in vivo at 10 mg/kg,Rattus norvegicus [5],46%
same,inhibition in vivo at 10 mg/kg,Rattus norvegicus [6],44%
Cc1c(C(N)=O)sc2nc(-n3nc(-c4ccc(Cl)cc4)cc3N)n(Cc3ccccc3)c(=O)c12,Activity,Rattus norvegicus [8],Non-toxic
same,inhibition in vivo at 10 mg/kg,Rattus norvegicus [1],52%
same,inhibition in vivo at 10 mg/kg,Rattus norvegicus [2],40.3%
same,LD50 at 24 h,[9],> 300 mg/kg
same,inhibition in vivo at 10 mg/kg,Rattus norvegicus [3],46%
same,Activity,Rattus norvegicus [10],Non-toxic
same,inhibition in vivo at 10 mg/kg,Rattus norvegicus [4],30%
same,inhibition in vivo at 10 mg/kg,Rattus norvegicus [5],35%
same,inhibition in vivo at 10 mg/kg,Rattus norvegicus [6],56%
Cc1cc(C)n(-c2nc3sc(C(N)=O)c(C)c3c(=O)n2Cc2ccccc2)n1,inhibition in vivo at 10 mg/kg,Rattus norvegicus [1],39%
same,inhibition in vivo at 10 mg/kg,Rattus norvegicus [2],40.3%
same,inhibition in vivo at 10 mg/kg,Rattus norvegicus [3],49%
same,inhibition in vivo at 10 mg/kg,Rattus norvegicus [4],32%
same,inhibition in vivo at 10 mg/kg,Rattus norvegicus [5],39%
same,inhibition in vivo at 10 mg/kg,Rattus norvegicus [6],44%
CC1=NN(c2nc3sc(C(N)=O)c(C)c3c(=O)n2Cc2ccccc2)C(=O)C1,Activity,Rattus norvegicus [8],Non-toxic
same,inhibition in vivo at 10 mg/kg,Rattus norvegicus [1],48%
same,inhibition in vivo at 10 mg/kg,Rattus norvegicus [2],38.9%
same,LD50 at 24 h,[9],> 300 mg/kg
same,inhibition in vivo at 10 mg/kg,Rattus norvegicus [3],46%
same,Activity,Rattus norvegicus [10],Non-toxic
same,inhibition in vivo at 10 mg/kg,Rattus norvegicus [4],34%
same,inhibition in vivo at 10 mg/kg,Rattus norvegicus [5],39%
same,inhibition in vivo at 10 mg/kg,Rattus norvegicus [6],37%
O=C([O-])Cc1ccccc1Nc1c(Cl)cccc1Cl.[Na+] [DICLOFENAC SODIUM],Activity,Rattus norvegicus [8],Non-toxic
same,inhibition in vivo at 10 mg/kg,Rattus norvegicus [6],63%
COc1ccc2c(c1)c(CC(=O)O)c(C)n2C(=O)c1ccc(Cl)cc1 [INDOMETHACIN],Activity,Rattus norvegicus [8],100%
